Laboratory results: article PMC4835239 (Leukemia & lymphoma, 2015)
Entries after “also recorded” stand apart in the source; their conditions may differ.

Assays:
[1] = test system: patients with relapsed/refractory CLL or small lymphocytic lymphoma (SLL); experiment: Phase I dose-escalation trial: toxicity assessment; type: in vivo
[2] = test system: relapsed/refractory CLL or small lymphocytic lymphoma (SLL); experiment: Response assessment by IWCLL 2008 criteria; type: in vivo, human; settings: all patients
[3] = test system: chymotrypsin-like proteasome activity of CLL cells; experiment: Proteasome activity assay in CLL cells from patient samples; type: in vivo, human
In short: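 Chymotrypsin-like proteasome activity was measured in CLL cells from patient whole blood with a validated commercial assay. Samples were taken at screening, pre- and post-dose day 1, pre-dose day 2, and pre- and post-dose days 8 and 9 of cycle 1. Dosing was a 30-min IV infusion, 20 mg/m2 on days 1–2, then 27, 36, 45 or 56 mg/m2 by cohort from day 8.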

CLL cells [4] = settings: cited from earlier work
CLL = settings: patients with CLL; cited from earlier work
myeloma cells = settings: bortezomib; cited from earlier work
CLL cells [5] = settings: bortezomib; cited from earlier work

CC(C)C[C@H](NC(=O)[C@H](CCc1ccccc1)NC(=O)CN1CCOCC1)C(=O)N[C@@H](Cc1ccccc1)C(=O)N[C@@H](CC(C)C)C(=O)[C@@]1(C)CO1 [Carfilzomib]
Maximum tolerated dose (MTD) ([1]; doses up to 56 mg/m^2 twice weekly for 3 weeks of a 4 week cycle): No maximum tolerated dose of carfilzomib was identified
Dyspnea, incidence ([1]; grade 3, total n=19): 1 number of patients
Febrile neutropenia, incidence ([1]; grade 3, total n=19): 1 number of patients
Grade of electrolyte disturbances ([1]; human, in vivo): ≤ 2 grade
Infusion reaction or tumor lysis syndrome ([1]; in vivo): No patient experienced an infusion reaction or tumor lysis syndrome
Objective partial or complete responses (IWCLL 2008) [2]: No objective partial or complete responses were observed
Chymotrypsin-like proteasome activity ([3]; by 24 hours after dosing): partially recovered; also recorded: recovered partially
Chymotrypsin-like proteasome activity ([3]; by day 8): rebound higher than pretreatment levels; also recorded: completely
Cytotoxicity against CLL cells in vitro (CLL cells [4]): significant cytotoxicity
Effect of human serum on cytotoxic activity against CLL cells (CLL cells [4]; human versus fetal bovine serum): unaffected by human serum

CC(C)C[C@H](NC(=O)[C@H](Cc1ccccc1)NC(=O)c1cnccn1)B(O)O [bortezomib]
Objective clinical responses (CLL): no objective clinical responses

O=c1c(O)c(-c2ccc(O)c(O)c2)oc2cc(O)cc(O)c12 [quercetin]
Level of quercetin required to inhibit apoptosis (myeloma cells): 40 μm
Level of quercetin required to inhibit apoptosis (CLL cells [5]): 20 μm
